Results as given in ChEMBL document CHEMBL1153769, “Novel modified steroid derivatives of androstanolone as chemotherapeutic anti-cancer agents” (Eur J Med Chem, 2009).

Columns and labels:
Mus musculus [1] = species on record: Mus musculus; assay: Toxicity in mouse EAC cells transplanted Swiss albino mouse assessed as induction of dizziness; format: organism-based; conditions: ehrlich
Mus musculus [2] = species on record: Mus musculus; assay: Toxicity in mouse EAC cells transplanted Swiss albino mouse assessed as induction of errection of hair; format: organism-based; conditions: ehrlich
HepG2 [3] = assay: Antitumor activity against human HepG2 cells incubated with drug dissolved in olive oil after 72 hrs by MTT assay; format: functional, cell-based; conditions: HepG2, 72 h
In short: (§1)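 HepG2 cells (trypan blue viability >97%) grown in RPMI-1640 with L-glutamine and 10% fetal calf serum, seeded at 3×10³ cells/well. Compounds in olive oil or DMSO were tested at 10, 50 and 100 for 24, 48 and 72 h. MTT (0.5 mg/ml) added, formazan dissolved in DMSO, OD read at 570 nm (ref 690 nm). Reported as % growth inhibition vs control; run in triplicate.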

Mus musculus [4] = assay: Toxicity in mouse EAC cells transplanted Swiss albino mouse assessed as change in total WBC content at 25 mg/kg. ip dissolved in DMSO for 14 days measured after final dose by 18 hrs fasting; format: organism-based, Ehrlich; parameters: dose 25 mg/kg, route intraperitoneal; conditions: in vivo
In short: (§2)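 Mice (n = 5/group) given 2×10⁶ EAC cells in 0.2 ml i.p. Treatment was 25 mg/kg b.wt. i.p. in DMSO, every other day for 14 days. Animals were fasted 18 h after the last dose, then sacrificed. Tumour volume, haemoglobin, haematocrit, total WBC and body weight recorded. Normal and untreated EAC groups served as controls. Mean ± SE.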

HepG2 [5] = assay: Antitumor activity against human HepG2 cells incubated with drug dissolved in olive oil after 48 hrs by MTT assay; format: functional, cell-based; conditions: HepG2, 48 h; in short: as §1
Mus musculus [6] = species on record: Mus musculus; assay: Toxicity in mouse EAC cells transplanted Swiss albino mouse assessed as induction of hypothermia; format: organism-based; conditions: ehrlich
[7] = Antitumor activity in mouse EAC cells transplanted in Swiss albino mouse assessed as decrease in tumor volume at 25 mg/kg. ip dissolved in DMSO for 14 days measured after final dose by 18 hrs fasting; format: functional, Ehrlich; parameters: unit not given here; conditions: route intraperitoneal; in short: as §2
HepG2 [8] = assay: Antitumor activity against human HepG2 cells incubated with drug dissolved in DMSO after 72 hrs by MTT assay; format: functional, cell-based; conditions: HepG2, 72 h; in short: as §1
Mus musculus [9] = assay: Toxicity in mouse EAC cells transplanted Swiss albino mouse assessed as change in hematocrit content at 25 mg/kg. ip dissolved in DMSO for 14 days measured after final dose by 18 hrs fasting; format: organism-based, Ehrlich; parameters: dose 25 mg/kg, route intraperitoneal; conditions: in vivo; in short: as §2
Mus musculus [10] = assay: Toxicity in mouse EAC cells transplanted Swiss albino mouse assessed as change in hemoglobin content at 25 mg/kg. ip dissolved in DMSO for 14 days measured after final dose by 18 hrs fasting; format: organism-based, Ehrlich; parameters: dose 25 mg/kg, route intraperitoneal; conditions: in vivo; in short: as §2
Mus musculus [11] = assay: Toxicity in mouse EAC cells transplanted Swiss albino mouse assessed as decrease in body weight at 25 mg/kg. ip dissolved in DMSO for 14 days measured after final dose by 18 hrs fasting; format: organism-based, Ehrlich; parameters: dose 25 mg/kg, route intraperitoneal; scale not given: the % may be the effect or the level left; conditions: in vivo; in short: as §2
HepG2 [12] = assay: Antitumor activity against human HepG2 cells incubated with drug dissolved in DMSO after 48 hrs by MTT assay; format: functional, cell-based; conditions: HepG2, 48 h; in short: as §1
Mus musculus [13] = species on record: Mus musculus; assay: Toxicity in mouse EAC cells transplanted Swiss albino mouse assessed as loss of appetite; format: organism-based; conditions: ehrlich
Mus musculus [14] = assay: Toxicity in mouse EAC cells transplanted Swiss albino mouse assessed as change in total WBC content at 20 mg/kg. ip dissolved in DMSO for 14 days measured after final dose by 18 hrs fasting; format: organism-based, Ehrlich; parameters: dose 20 mg/kg, route intraperitoneal; conditions: in vivo
In short: (§3)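 Reference-drug group (n = 5): mice given 2×10⁶ EAC cells in 0.2 ml i.p., then 20 mg/kg b.wt. for 14 days. Fasted 18 h after the last dose, then sacrificed. Tumour volume, haemoglobin, haematocrit, total WBC and body weight measured against normal and untreated EAC groups. Mean ± SE.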

[15] = Antitumor activity in mouse EAC cell transplanted in Swiss albino mouse assessed as decrease in tumor volume at 20 mg/kg. ip dissolved in DMSO for 14 days measured after final dose by 18 hrs fasting; format: functional, Ehrlich; conditions: route intraperitoneal; in short: as §3
Mus musculus [16] = assay: Toxicity in mouse EAC cells transplanted Swiss albino mouse assessed as change in hematocrit content at 20 mg/kg. ip dissolved in DMSO for 14 days measured after final dose by 18 hrs fasting; format: organism-based, Ehrlich; parameters: dose 20 mg/kg, route intraperitoneal; conditions: in vivo; in short: as §3
Mus musculus [17] = assay: Toxicity in mouse EAC cells transplanted Swiss albino mouse assessed as decrease in body weight at 20 mg/kg. ip dissolved in DMSO for 14 days measured after final dose by 18 hrs fasting; format: functional, Ehrlich; parameters: scale not given: the % may be the effect or the level left; conditions: route intraperitoneal; in short: as §3

Row | Structure (SMILES) | Activity (Mus musculus [1]) | Activity (Mus musculus [2]) | IC50 (HepG2 [3]) [µM] | Activity (Mus musculus [4]) | IC50 (HepG2 [5]) [µM] | Activity (Mus musculus [6]) | Activity [7] | IC50 (HepG2 [8]) [µM] | Activity (Mus musculus [9]) [%] | Activity (Mus musculus [10]) [%] | Activity (Mus musculus [11]) [%] | IC50 (HepG2 [12]) [µM] | Activity (Mus musculus [13]) | Activity (Mus musculus [14]) | Activity [15] [mL⁻¹] | Activity (Mus musculus [16]) [%] | Activity (Mus musculus [17]) [%]
1 | CC(=O)O[C@H]1CC[C@H]2[C@@H]3CC[C@H]4Cc5c(C#N)c(N)n(-c6ccccc6)c(=S)c5C[C@]4(C)[C@H]3CC[C@]12C | Non-toxic | Non-toxic | 40 | 5.75 /10'3mm'-3 | 48 | Non-toxic | 0 | > 100 | 33.8 | 12.6 | 18 | > 100 | Non-toxic |  |  |  | 
2 | COc1ccc(C2Oc3nc(N)c(C#N)c(N)c3C3=C2C[C@@]2(C)[C@@H](CC[C@@H]4[C@@H]2CC[C@]2(C)[C@@H](OC(C)=O)CC[C@@H]42)C3)cc1 (some centres undefined) | Non-toxic | Non-toxic | 41 | 7.35 /10'3mm'-3 | 48 | Non-toxic | 0 | > 100 | 38.3 | 12.65 | 21.5 | 95 | Non-toxic |  |  |  | 
3 | CC(=O)O[C@H]1CC[C@H]2[C@@H]3CC[C@H]4CNC(=O)CC[C@]4(C)[C@H]3CC[C@]12C | Non-toxic | Non-toxic | 35 | 6.46 /10'3mm'-3 | 47 | Non-toxic | 0 | 40 | 38.56 | 12.96 | 20.33 | 42 | Non-toxic |  |  |  | 
4 | CC(=O)O[C@H]1CC[C@H]2[C@@H]3CC[C@H]4CC5=C(C[C@]4(C)[C@H]3CC[C@]12C)C(c1ccccc1)OC(N)=C5C#N (some centres undefined) | Non-toxic | Non-toxic | 30 | 5.9 /10'3mm'-3 | 46 | Non-toxic | 0 | 73 | 36.6 | 12.5 | 18.66 | 81 | Non-toxic |  |  |  | 
5 | CC(=O)O[C@H]1CC[C@H]2[C@@H]3CC[C@H]4C/C(=N/n5c(-c6ccccc6)csc5=S)CC[C@]4(C)[C@H]3CC[C@]12C | Non-toxic | Non-toxic | 37 | 5.66 /10'3mm'-3 | 47 | Non-toxic | 0 | 90 | 42.7 | 10.7 | 20 | 85 | Non-toxic |  |  |  | 
6 | O=c1[nH]cc(F)c(=O)[nH]1 [FLUOROURACIL] |  |  |  |  |  |  |  |  |  |  |  |  |  | 6.4 /10'3mm'-3 | 0 | 10.73 | 23
